Laboratory results published in ChEMBL document CHEMBL1806465, “Synthesis and biological evaluation of 4-nitro-substituted 1,3-diaryltriazenes as a novel class of potent antitumor agents” (Eur J Med Chem, 2011).
Active and inactive are the calls of the source. No cut-off for these calls is given here.

Tests used:
[1] = Cytotoxicity against cisplatin-resistant human CA3ST cells after 72 hrs by MTT assay; format: functional, cell-based
Outline: (§1)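 MTT assay: 3000 cells/well seeded, compound added next day, each concentration in quadruplicate, 72 h at 37 °C; medium replaced with 20 µg MTT/well for 4 h, formazan dissolved in DMSO, OD 545 nm. […] Fibroblasts: normal skin fibroblasts from donor, DMEM/10% FBS, used at 32 and 36 population doublings.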

SW480 = assay: Cytotoxicity against human SW480 cells after 72 hrs by MTT assay; format: functional, cell-based; settings: SW480, 72 h; outline: as §1
RT-112 = assay: Cytotoxicity against human RT112 cells after 72 hrs by MTT assay; format: functional, cell-based; settings: RT-112, 72 h; outline: as §1
[2] = Cytotoxicity against human Fibroblast cells after 72 hrs by MTT assay; format: cell-based; outline: as §1
[3] = Therapeutic index, ratio IC50 for human HeLa cells to IC50 for normal human fibroblasts; format: cell-based; settings: HeLa cells versus normal human fibroblasts, read-out: Ratio IC50
Outline: (§2)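 IC50 values came from an MTT assay. Cells were seeded at 3000 per well and dosed the next day, with each concentration in quadruplicate. After 72 h at 37 °C, MTT (20 µg/well) was added for 4 h; formazan was dissolved in DMSO and read at 545 nm. Each experiment was done three times. Normal skin fibroblasts were used at 32 and 36 population doublings. T.I. = tumor-cell IC50 / fibroblast IC50.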

[4] = Therapeutic index, ratio IC50 for human SW620 cells to IC50 for normal human fibroblasts; format: cell-based, SW-620; settings: SW620 cells versus normal human fibroblasts, read-out: Ratio IC50; outline: as §2
[5] = Therapeutic index, ratio IC50 for human RT112 cells to IC50 for normal human fibroblasts; format: cell-based, RT-112; settings: RT112 cells versus normal human fibroblasts, read-out: Ratio IC50; outline: as §2
HeLa [6] = assay: Cell cycle arrest in human HeLa cells assessed as accumulation at G0/G1 phase at 0.78 uM after 24 hrs by propidium iodide staining -based flow cytometry (reference value: 60.6 %); format: functional
Outline: (§3)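 HeLa seeded at 100 000 cells/well, treated next day with 0.78, 7 or 21 µM for 24, 48 or 72 h. Adherent plus floating cells collected, PBS-washed, fixed overnight in 70% ethanol at −20 °C, RNase A 30 µg/ml 1 h RT, propidium iodide 16.7 µg/ml 30 min dark; DNA content by flow cytometry, phase percentages including subG1 reported.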

HeLa [7] = assay: Cell cycle arrest in human HeLa cells assessed as accumulation at G0/G1 phase at 7 uM after 24 hrs by propidium iodide staining -based flow cytometry (reference value: 60.6 %); format: functional; outline: as §3
HeLa [8] = assay: Cell cycle arrest in human HeLa cells assessed as accumulation at G0/G1 phase at 21 uM after 24 hrs by propidium iodide staining -based flow cytometry (reference value: 60.6 %); format: functional; outline: as §3
HeLa [9] = assay: Cell cycle arrest in human HeLa cells assessed as accumulation at G2/M phase at 0.78 uM after 24 hrs by propidium iodide staining -based flow cytometry (reference value: 11.7 %); format: functional; outline: as §3
HeLa [10] = assay: Cell cycle arrest in human HeLa cells assessed as accumulation at G2/M phase at 21 uM after 24 hrs by propidium iodide staining -based flow cytometry (reference value: 11.7 %); format: functional; outline: as §3
HeLa [11] = assay: Cell cycle arrest in human HeLa cells assessed as accumulation at subG1 phase at 7 uM after 24 hrs by propidium iodide staining -based flow cytometry (reference value: 9.4 %); format: functional; outline: as §3
HeLa [12] = assay: Cell cycle arrest in human HeLa cells assessed as accumulation at G0/G1 phase at 21 uM after 48 hrs by propidium iodide staining -based flow cytometry (reference value: 63.8 %); format: functional; outline: as §3
HeLa [13] = assay: Cell cycle arrest in human HeLa cells assessed as accumulation at S phase at 7 uM after 48 hrs by propidium iodide staining -based flow cytometry (reference value: 26.3 %); format: functional; outline: as §3
HeLa [14] = assay: Cell cycle arrest in human HeLa cells assessed as accumulation at S phase at 21 uM after 48 hrs by propidium iodide staining -based flow cytometry (reference value: 26.3 %); format: functional; outline: as §3
HeLa [15] = assay: Cell cycle arrest in human HeLa cells assessed as accumulation at G2/M phase at 0.78 uM after 48 hrs by propidium iodide staining -based flow cytometry (reference value: 9.9 %); format: functional; outline: as §3
HeLa [16] = assay: Cell cycle arrest in human HeLa cells assessed as accumulation at subG1 phase at 0.78 uM after 48 hrs by propidium iodide staining -based flow cytometry (reference value: 8.5 %); format: functional; outline: as §3
HeLa [17] = assay: Cell cycle arrest in human HeLa cells assessed as accumulation at S phase at 7 uM after 72 hrs by propidium iodide staining -based flow cytometry (reference value: 23.5 %); format: functional; outline: as §3
HeLa [18] = assay: Cell cycle arrest in human HeLa cells assessed as accumulation at G2/M phase at 0.78 uM after 72 hrs by propidium iodide staining -based flow cytometry (reference value: 9.7 %); format: functional; outline: as §3
HeLa [19] = assay: Cell cycle arrest in human HeLa cells assessed as accumulation at subG1 phase at 7 uM after 72 hrs by propidium iodide staining -based flow cytometry (reference value: 7.2 %); format: functional; outline: as §3
HeLa [20] = assay: Induction of reactive oxygen species generation in human HeLa cells after 8 hrs by FACS analysis; format: functional, cell-based
Outline: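 Logarithmically growing HeLa cells were preloaded with 10 µM CM-H2DCFDA for 1 h. They were then exposed to 7, 20 or 40 µM for 8 h, or to 7 µM for 2, 4 or 6 h. Cells were trypsinized, fixed in cold 80% methanol, resuspended in PBS and read for fluorescence by flow cytometry. The positive control was 0.01% H2O2 for 30 min.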

HeLa [21] = assay: Induction of Grp78 expression in human HeLa cells at 0.09 to 7 uM after 48 hrs by Western blot analysis; format: functional, cell-based
Outline: (§4)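 Logarithmically growing HeLa cells were exposed to varying concentrations for 48 h, or to 7 µM for varying times. Cell extracts were run on 10% SDS gels and transferred to nitrocellulose. Membranes were blocked in 5% milk and probed with anti-Grp78 (1:1000, overnight, 4 °C), then an HRP secondary (1:5000, 2 h, RT). Detection was by ECL, with ERK2 reprobing as the loading control.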

HeLa [22] = assay: Induction of Grp78 expression in human HeLa cells at 7 uM after 16 to 48 hrs by Western blot analysis; format: functional, cell-based; outline: as §4
HeLa [23] = assay: Induction of apoptotis in human HeLa cells assessed as morphological changes at 7 uM after 48 hrs by acridine orange and […] staining based epifluorescent microscopic analysis; format: functional, cell-based
Outline: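 After 48 h at 7 µM, adherent and floating HeLa cells were pooled and resuspended in medium. AO (15 µg/mL stock) and EtBr (50 µg/mL stock) were added. Under epifluorescence, apoptosis was scored from condensed chromatin and apoptotic bodies, which distinguish it from necrosis.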

HeLa [24] = assay: Induction of apoptotis in human HeLa cells assessed as cleavage of procaspase 9 at 7 uM after 48 hrs by Western blot analysis; format: functional, cell-based
Outline: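 HeLa cells were treated for 48 h at 7 µM and analysed by Western blot (10% SDS gels, nitrocellulose, HRP secondary, ECL, ERK2 loading control) for cleavage of apoptotic proteins. Antibodies: anti-PARP 1:4000; anti-caspase-3 and anti-caspase-8 1:1000; rabbit polyclonal anti-caspase-9 1:1000.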

[25] = Stability of the compound in DMSO after 26.25 hrs by LC/MS/MS analysis in presence of 10% FBS; format: physicochemical; settings: cattle, DMSO with 10% FBS; read-out: Stability

CC(=O)N(/N=N/c1ccc([N+](=O)[O-])cc1Cl)c1ccc([N+](=O)[O-])cc1Cl
IC50 [1]: 630 nM | IC50 (SW480): 530 nM | IC50 (RT-112): 7.2 µM | IC50 [2]: 14 µM | selectivity ratio [3]: 0.045 | selectivity ratio [4]: 0.032 | selectivity ratio [5]: 0.514 | Activity (HeLa [6]): 74.4% | Activity (HeLa [7]): 69.3% | Activity (HeLa [8]): 69.3% | Activity (HeLa [9]): 10.5% | Activity (HeLa [10]): 10.5% | Activity (HeLa [11]): 13.2% | Activity (HeLa [12]): 73% | Activity (HeLa [13]): 14.2% | Activity (HeLa [14]): 15.2% | Activity (HeLa [15]): 7% | Activity (HeLa [16]): 15.8% | Activity (HeLa [17]): 15.2% | Activity (HeLa [18]): 8.4% | Activity (HeLa [19]): 33% | Activity (HeLa [20]): Dose-dependent effect | Activity (HeLa [21]): Active | Activity (HeLa [22]): Active | Activity (HeLa [23]): Active | Activity (HeLa [24]): Active | remaining at 26.25 h [25]: 57%
